Results from ChEMBL document CHEMBL3352033, “Jatrophanes from Euphorbia squamosa as potent inhibitors of Candida albicans multidrug transporters” (J Nat Prod, 2014).
Calls of active or inactive are those of the source. No cut-off for these calls is given here.

Tested on: Candida albicans
Assay: Inhibition of Candida albicans CaCdr1p-mediated drug efflux overexpressed in Saccharomyces cerevisiae assessed as nile red accumulation after 30 mins by flow cytometry
Outline: (§1)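 Host is S. cerevisiae AD1-8u− deleted for its own multidrug transporters, carrying the C. albicans transporter ORF integrated at the PDR5 locus (AD-CDR1 or AD-MDR1). Cells are grown in YEPD at 30 °C from OD600 0.1 to 0.25, then resuspended as a 5% suspension in YEPD diluted 1:2 with water. NR is 7 μM final with inhibitor at 70 μM, 30 min at 30 °C. Read-out is flow cytometry of 10 000 cells. Three independent experiments.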

Row | Structure (SMILES) | inhibition
1 | C=C1[C@H](OC(C)=O)[C@@H](OC(C)=O)[C@@H](OC(C)=O)C(C)(C)/C=C/[C@H](C)C(=O)[C@@]2(OC(C)=O)C[C@H](C)[C@H](OC(C)=O)[C@@H]2[C@H]1OC(=O)c1ccccc1 | inactive
2 | C=C1[C@H](OC(=O)c2ccccc2)[C@H]2[C@@H](OC(C)=O)[C@@H](C)C[C@]2(OC(C)=O)C(=O)[C@@H](C)/C=C/C(C)(C)C(=O)[C@H](OC(C)=O)[C@H]1OC(C)=O | inactive
3 | C=C1CCC(=O)C(C)(C)/C=C/[C@H](C)C(=O)[C@@]2(OC(C)=O)C[C@H](C)[C@H](OC(=O)c3ccccc3)[C@@H]2[C@H]1OC(C)=O | Active
4 | CC(=O)O[C@@H]1[C@@H](OC(C)=O)C(C)(C)/C=C/[C@H](C)[C@@H](OC(C)=O)[C@@]2(OC(C)=O)C[C@@H](C)[C@H](OC(=O)c3ccccc3)/C2=C\[C@](C)(O)[C@@H]1O | inactive

Tested on: Candida albicans
Assay: Inhibition of Candida albicans CaMdr1p-mediated drug efflux overexpressed in Saccharomyces cerevisiae assessed as nile red accumulation after 30 mins by flow cytometry
Outline: as §1

Row | Structure (SMILES) | inhibition
5 | C=C1CCC(=O)C(C)(C)/C=C/[C@H](C)C(=O)[C@@]2(OC(C)=O)C[C@H](C)[C@H](OC(=O)c3ccccc3)[C@@H]2[C@H]1OC(C)=O | Active
